Experimental findings from BindingDB's records for doi:10.1016/j.bmc.2013.04.054 (Northwestern University, 2013) are described below.

The assay concerns the target Voltage-dependent L-type calcium channel subunit alpha-1C (Oryctolagus cuniculus, UniProt P15381). Put plainly: Antagonist activity at rabbit voltage-dependent L-type calcium channel Cav1.2alpha-1C expressed in HEK293 cells by FLIPR assay. An outline of the steps:
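HEK293 lines stably expressing rat CaV1.3α1D or rabbit CaV1.2α1C, with rat CaVβ3 and rat CaVα2δ-1 cDNAs used in construction. Calcium influx was read by Fluo-8 fluorescence on a FLIPR Tetra. […] The selectivity ratio is CaV1.3 IC50 over CaV1.2 IC50.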

Voltage-dependent L-type calcium channel subunit alpha-1C, sequence (P15381 whole entry): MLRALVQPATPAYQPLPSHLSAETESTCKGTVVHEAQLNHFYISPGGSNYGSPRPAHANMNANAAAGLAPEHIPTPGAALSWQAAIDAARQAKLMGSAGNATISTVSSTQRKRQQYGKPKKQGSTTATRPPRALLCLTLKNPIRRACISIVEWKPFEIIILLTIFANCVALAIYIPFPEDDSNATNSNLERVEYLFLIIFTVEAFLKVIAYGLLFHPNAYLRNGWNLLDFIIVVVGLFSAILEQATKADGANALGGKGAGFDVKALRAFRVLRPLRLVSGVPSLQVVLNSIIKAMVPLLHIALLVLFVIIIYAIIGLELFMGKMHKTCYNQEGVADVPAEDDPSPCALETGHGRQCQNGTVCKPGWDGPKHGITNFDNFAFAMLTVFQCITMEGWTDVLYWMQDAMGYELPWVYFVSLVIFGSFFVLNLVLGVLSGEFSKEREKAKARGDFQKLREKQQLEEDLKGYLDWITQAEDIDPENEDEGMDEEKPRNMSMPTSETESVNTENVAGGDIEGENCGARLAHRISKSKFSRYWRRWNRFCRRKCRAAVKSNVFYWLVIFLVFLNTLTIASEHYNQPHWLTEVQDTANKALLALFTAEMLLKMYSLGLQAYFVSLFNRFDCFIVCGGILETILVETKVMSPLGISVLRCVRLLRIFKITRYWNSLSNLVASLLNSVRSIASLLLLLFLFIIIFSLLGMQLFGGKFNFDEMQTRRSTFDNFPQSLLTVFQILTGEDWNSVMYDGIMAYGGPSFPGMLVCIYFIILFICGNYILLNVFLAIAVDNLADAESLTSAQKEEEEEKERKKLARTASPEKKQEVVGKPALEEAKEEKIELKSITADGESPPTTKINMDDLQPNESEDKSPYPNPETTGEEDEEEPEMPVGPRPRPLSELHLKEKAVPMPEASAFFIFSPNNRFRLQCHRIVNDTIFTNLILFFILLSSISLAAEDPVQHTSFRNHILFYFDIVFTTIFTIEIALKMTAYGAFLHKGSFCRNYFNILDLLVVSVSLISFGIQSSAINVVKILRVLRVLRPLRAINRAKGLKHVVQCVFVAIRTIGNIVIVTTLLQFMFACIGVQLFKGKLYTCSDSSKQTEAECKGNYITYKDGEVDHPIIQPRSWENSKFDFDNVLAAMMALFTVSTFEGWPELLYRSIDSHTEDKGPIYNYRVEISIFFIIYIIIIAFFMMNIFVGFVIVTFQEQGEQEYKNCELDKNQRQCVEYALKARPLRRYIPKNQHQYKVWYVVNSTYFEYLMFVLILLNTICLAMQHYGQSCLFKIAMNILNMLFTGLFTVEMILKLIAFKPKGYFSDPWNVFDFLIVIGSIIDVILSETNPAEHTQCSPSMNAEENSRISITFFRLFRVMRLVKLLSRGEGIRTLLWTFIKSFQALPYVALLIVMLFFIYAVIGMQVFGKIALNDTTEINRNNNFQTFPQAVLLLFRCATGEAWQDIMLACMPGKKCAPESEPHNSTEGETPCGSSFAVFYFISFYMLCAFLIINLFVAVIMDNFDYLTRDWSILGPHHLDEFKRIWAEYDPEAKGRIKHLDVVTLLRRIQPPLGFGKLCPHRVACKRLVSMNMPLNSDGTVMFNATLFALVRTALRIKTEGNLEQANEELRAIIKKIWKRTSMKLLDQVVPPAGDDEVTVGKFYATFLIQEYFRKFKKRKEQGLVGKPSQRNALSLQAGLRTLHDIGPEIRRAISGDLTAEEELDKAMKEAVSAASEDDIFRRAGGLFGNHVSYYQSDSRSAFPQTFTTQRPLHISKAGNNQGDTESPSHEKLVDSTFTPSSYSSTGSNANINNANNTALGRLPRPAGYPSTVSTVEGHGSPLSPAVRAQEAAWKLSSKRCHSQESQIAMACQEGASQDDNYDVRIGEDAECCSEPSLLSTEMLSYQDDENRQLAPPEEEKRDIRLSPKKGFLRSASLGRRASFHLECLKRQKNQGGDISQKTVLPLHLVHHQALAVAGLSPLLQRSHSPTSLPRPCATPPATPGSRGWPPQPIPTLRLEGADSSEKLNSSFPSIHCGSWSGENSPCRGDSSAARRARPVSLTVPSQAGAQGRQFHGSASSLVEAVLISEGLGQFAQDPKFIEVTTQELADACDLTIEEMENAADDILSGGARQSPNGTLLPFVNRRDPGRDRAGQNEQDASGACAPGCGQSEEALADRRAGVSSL

On to `COC(=O)C1C(C)=NC(=O)N(C(=O)OC(C)C)C1c1cccc([N+](=O)[O-])c1` (configuration not stated), for which the IC50 (commonly the concentration that inhibits the measured activity by half) was determined as 2480 nM.
Regarding `COC(=O)N1C(=O)N=C(C)C(C(=O)OC(C)C)[C@@H]1c1cccc([N+](=O)[O-])c1` (some centres not stated), the half-inhibitory concentration (IC50) is 2480 nM.
